High-throughput results (PubChem)
CHT PAM = CHT positive allosteric modulators, primary screen, cell-based, membrane potential dye, choline EC20. B-score at 10 µM. AID 488977, 2010. CHT-expressing cells; active compounds read high; LV-AA mutant CHT in HEK293 cells. actives 0.49% (n = 310,000). High affinity choline transporter 1 (Homo sapiens), Q9GZV3;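 active means initial fluorescence not abnormally high and integrated response B-score, plate-corrected, over 3 SD above library mean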
Cl transport mod = KCC2 cotransporter modulators, thallium flux, primary screen, cell-based, HEK293 KCC2, FluoZin-2 fluorescence, MLSMR; KCC2 cells, thallium flux FluoZin-2 fluorescence; actives 2.2% (n = 190,000); Solute carrier family 12 member 5 (Homo sapiens), Q9H2X9; B-score of Tl+ flux slope (higher = more flux/activation; lower = inhibition) at 10 µM;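 active means thallium flux slope and its plate-corrected score both differing from the plate sample mean at a set confidence after two filtering rounds, in either direction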;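 further: slope of fluorescence scaled to starting intensity during 10 to 20 s after thallium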
CHT inh = inhibitors of human choline transporter CHT; High affinity choline transporter 1 (Homo sapiens), Q9GZV3; CHT-expressing cells, membrane potential dye, choline response; active compounds read low; actives 0.86% (n = 310,000); AID 488975, 2010; B-score at 10 µM;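 active means B-score over 3 SD under the library average, and starting fluorescence ratio not unusually high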;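 further: choline stimulus applied at its EC90 after an EC20 pre-addition; B-score computed on integrated fluorescence ratio after choline addition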
Rad51 HR inh = human RAD51 strand exchange inhibitors, primary screen, biochemical, fluorescence; inhibition, % at 10 µM; AID 1385, 2008; hRad51 DNA strand exchange, fluorescence dequenching; actives 0.085% (n = 200,000); DNA repair protein RAD51 homolog 1 (Homo sapiens), Q06609;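 active means inhibition above 40% at the single screening dose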;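 further: 0% = DMSO control wells and 100% = blanks with heterologous ssDNA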
Target sequence (Q06609 whole entry, looked up): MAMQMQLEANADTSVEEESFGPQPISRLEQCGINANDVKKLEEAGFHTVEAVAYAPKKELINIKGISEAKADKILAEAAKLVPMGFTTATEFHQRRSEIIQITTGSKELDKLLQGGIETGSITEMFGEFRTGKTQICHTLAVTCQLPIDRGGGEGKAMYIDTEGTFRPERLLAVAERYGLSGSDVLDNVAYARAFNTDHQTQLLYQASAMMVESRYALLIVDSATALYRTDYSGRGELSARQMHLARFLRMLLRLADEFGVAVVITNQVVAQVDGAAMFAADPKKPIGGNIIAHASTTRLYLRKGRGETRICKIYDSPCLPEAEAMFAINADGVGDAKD
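Read-out basis: percent inhibition relative to plate controls and blanks / Assay system: human Rad51 nucleoprotein filaments preassembled on unlabelled ssDNA / Timing: filaments 15 min 37 °C, then compound 30 min / Control set: per-plate controls and blanks / Technique: fluorescence dequenching at 485/520 nm / Compound: 10 µM final, single point / Also added: Fluorescein- and BHQ1-tagged 47-mer duplex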
KCC2 secondary = KCC2 modulators in sodium-free buffer, confirmation, cell-based, HEK293 KCC2, thallium flux, secondary assay; shares compounds with Cl transport mod; FluoZin2 fluorescence; active compounds read high; normalised thallium flux (F/F0 slope) at 10 µM; actives 15% (n = 3,700); AID 1713, 2009;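 active means thallium flux slope above the same plate's solvent-only control mean plus 3 SD; inconclusive means the two replicate wells disagree; inactive means no significant difference from solvent-only control wells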
KCC2 bumet counter = thallium flux persisting under bumetanide in KCC2 cells, confirmation, counter-screen for KCC2 modulator project, cell-based, HEK293 KCC2, FluoZin2, secondary assay 3; shares compounds with Cl transport mod; HEK293-KCC2 + bumetanide/ouabain; active compounds read high; normalized thallium flux at 10 µM; actives 49% (n = 3,700); AID 1714, 2009;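 active means thallium entry rate above the same plate's blocked-transporter control wells by more than 3 SD; inconclusive means the two repeat wells disagree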;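 further: raw slope of fluorescence over initial fluorescence between 10 and 20 s after thallium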
KCC2 secondary2 = KCC2 modulators without ouabain present, confirmation, cell-based, HEK293 KCC2, thallium flux, FluoZin2, secondary assay 2 | shares compounds with Cl transport mod | thallium flux FluoZin2 fluorescence; actives lie on both sides; F/F0 rise rate, 10–20 s post-thallium | normalized thallium flux at 10 µM | actives 23% (n = 3,700) | AID 1715, 2009;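 active means thallium flux slope more than 3 SD above or below the plate's solvent-only control mean, mostly below; inconclusive means the two repeat wells disagreed; inactive means no significant shift from solvent-only controls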;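 further: raw slope with 0.1% DMSO as baseline and bumetanide as block control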
HEK counter1 = thallium flux modulation in parental HEK cells, confirmation, counter-screen for KCC2 modulator project, cell-based, counterscreen 1; shares compounds with Cl transport mod; HEK293 parental cells, thallium flux FluoZin2, ouabain; baseline-ratio fluorescence slope, 10–20 s after thallium; thallium flux rate (normalised fluorescence) at 10 µM; actives 46% (n = 3,700);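 active means thallium flux rate significantly above the same plate's solvent-only control wells, beyond their mean plus 3 SD; inconclusive means the two replicate wells gave conflicting results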
KCC2 retest ouab = KCC2 inhibitors and activators, ouabain retest, confirmation, HEK-KCC2 cells; shares compounds with Cl transport mod; HEK293-KCC2, thallium flux FluoZin2 fluorescence; bidirectional: low = inhibitor, high = activator; raw Tl+ flux slope (below DMSO = inhibition, above = activation) at 10 µM; actives 48% (n = 3,700); AID 1717, 2009;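 active means thallium flux slope beyond 3 SD from same-plate DMSO control mean in most replicates, usually higher, sometimes lower; inconclusive means repeat tests gave conflicting results; inactive means no significant difference from controls in most replicates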;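 further: slope of initial-normalized fluorescence between seconds 10 and 20 after thallium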
HEK counter2 = native HEK Tl+ uptake effects, second counter-screen – HEK cells, counterscreen 2, counter-screen for KCC2 modulator project, confirmation; HEK293 parental, thallium flux FluoZin-2 fluorescence slope; AID 1718, 2009; actives 33% (n = 3,700); shares compounds with Cl transport mod; thallium flux slope at 10 µM;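 active means thallium flux slope above the same plate's solvent-control mean plus 3 SD in both duplicate wells; inconclusive means duplicate wells that disagreed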;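 further: run without ouabain in cells lacking the KCC2 cotransporter; slope of fluorescence scaled to its starting value between 10 and 20 s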
Active calls of the source: *; i = inactive; ? = inconclusive; / = no result given. Most compounds without a hit are left out; they make up all but 2.6% or so of the library.

SMILES | CHT PAM | Cl transport mod | CHT inh | Rad51 HR inh | KCC2 secondary | KCC2 bumet counter | KCC2 secondary2 | HEK counter1 | KCC2 retest ouab | HEK counter2
CCc1nnc(NC(=O)CSc2nnc(Cc3cc(=O)[nH]c(=O)[nH]3)n2-c2cccc(OC)c2)s1 | i | 0.39 | i | -6 | / | / | / | / | / | /
COc1ccc(OCC(=O)Nc2ccc(OC)c(S(=O)(=O)N3CCCCC3)c2)cc1 | i | / | i | / | / | / | / | / | / | /
COc1ccc(S(=O)(=O)NC(CC(=O)NCCc2ccccc2)c2ccco2)cc1 (stereo not drawn) | i | / | i | 2 | 0.0071 | 0.0061 | 0.034 | 0.0082 | ? | 0.01
O=C(Nc1ccc2ccccc2c1)C(=O)C1C(=O)Nc2ccccc21 (stereo not drawn) | i | 25* | i | -13 | ? | 0.022* | ? | 0.018* | 0.021 | 0.017*
CC(C)Nc1oc(Cc2cccc3ccccc23)nc1C#N | i | -4.5* | i | -2 | 0.0068 | 0.0055 | ? | ? | 0.014* | 0.011
CC1CCCCC1NC(=O)c1cncc(Br)c1 (stereo not drawn) | i | 0.045 | i | 2 | / | / | / | / | / | /
C/C(=N\NC(=S)NCc1ccccc1)c1ccco1 | i | 13* | i | 24 | 0.012 | 0.019* | 0.038 | ? | 0.029* | 0.012
CC1=NN(c2nc3ccccc3[nH]2)C(=O)C1Cc1ccccc1 (stereo not drawn) | i | 8.6* | i | -14 | 0.0076 | 0.016* | 0.037 | 0.016* | 0.027* | 0.019*
Cc1ccc(/C=N/NC(=O)c2ccc(Br)o2)s1 | i | 5.3* | i | 3 | 0.0091 | 0.0092* | 0.033 | ? | 0.021 | 0.012
O=C(Nc1ccncc1)C1CCC(CNS(=O)(=O)c2cccc3nsnc23)CC1 (stereo not drawn) | i | 0.27 | i | -30 | / | / | / | / | / | /
COc1cccc(/C=N/Nc2snc(SC)c2C#N)c1O | i | 31* | i | / | 0.023* | 0.082* | 0.038 | 0.039* | 0.055* | 0.014*
O=C(CSc1nc2[nH]ncc2c(=O)n1-c1ccc(Cl)c(Cl)c1)NCc1ccccc1Cl | i | 0.37 | i | 11 | / | / | / | / | / | /
O=c1c2cc(Br)ccc2[nH]c(=S)n1Cc1ccccn1 | i | 35* | i | / | ? | 0.071* | 0.044* | 0.046* | 0.057* | 0.021*
O=C(CCSCCc1ccccn1)Nc1ccc(Cc2ccncc2)cc1 | i | -3.4* | i | 7 | 0.0069 | 0.0044 | ? | 0.0073 | 0.018 | 0.011
CSc1ccccc1C(=O)C1CCCN(S(=O)(=O)c2c(C)noc2C)C1 (stereo not drawn) | i | -0.59 | i | -9 | / | / | / | / | / | /
Cn1c(NCCCO)nc2ccccc21 | i | -0.026 | i | 14 | / | / | / | / | / | /
c1cncc(CNc2ncnc3sc4c(c23)CCC4)c1 | i | -0.46 | i | / | / | / | / | / | / | /
CCc1cc2c(SCC#N)ncnc2s1 | i | 6.1* | i | -2 | 0.0066 | 0.017* | 0.036 | 0.017* | 0.027* | 0.017*
O=C(NCC1CCCN1S(=O)(=O)c1cccs1)c1cccc(Cl)c1 (stereo not drawn) | i | / | i | / | / | / | / | / | / | /
CC1Cc2ccccc2N1C(=O)CSc1nc(-c2ccco2)cc(C(F)(F)F)n1 (stereo not drawn) | i | / | i | / | 0.0084 | 0.0053 | 0.033 | 0.0077 | 0.019 | 0.012
COC(=O)C1=C(C)N(CCCC(=O)O)C(=O)NC1c1cc2c(cc1[N+](=O)[O-])OCO2 (stereo not drawn) | i | 3.7* | i | -26 | 0.0068 | ? | 0.028 | 0.0073 | 0.018 | 0.0098
CC(C)CCN1CCC(N)=NC1=O | / | 1.6 | / | 4 | / | / | / | / | / | /
CCOc1ccc(S(=O)(=O)NC(C)C)cc1C(N)=O | i | 0.14 | i | -17 | / | / | / | / | / | /
C=CCn1c(C)cc(C(=O)CSc2nnc(Cc3ccccc3)o2)c1C | i | / | i | -3 | 0.007 | 0.0062 | 0.03* | 0.0036 | 0.017* | 0.011
CC(NS(=O)(=O)c1ccc(OCC(=O)NCc2cccnc2)cc1)c1ccccc1 (stereo not drawn) | i | / | i | / | / | / | / | / | / | /
SMILES | CHT PAM | Cl transport mod | CHT inh | Rad51 HR inh | KCC2 secondary | KCC2 bumet counter | KCC2 secondary2 | HEK counter1 | KCC2 retest ouab | HEK counter2
COc1cnc(-c2ccccc2)nc1Oc1ccc(C(C)(C)C)cc1 | i | -0.42 | i | -3 | / | / | / | / | / | /
O=C(COc1ccccc1)Nc1nnc(-c2ccc3c(c2)CCCC3)o1 | i | 8.8* | i | 6 | ? | 0.061* | 0.035 | 0.024* | 0.041* | 0.012*
Fc1ccc(-c2nn3c(C4COc5ccccc5O4)nnc3s2)cc1 (stereo not drawn) | i | -4.5* | i | / | 0.0055 | 0.0045 | 0.03 | 0.0079 | 0.019 | 0.011
COc1ccccc1N1CCN(C(=O)CN(C)S(=O)(=O)c2cc(C)ccc2OC)CC1 | i | -0.12 | i | 1 | / | / | / | / | / | /
Cc1ccc2nc(NC(=O)Cn3cc4c(n3)CCCCC4)sc2c1 | i | -2.9* | i | 1 | 0.009 | ? | 0.031 | ? | 0.02 | 0.011
Cc1c(C(=O)N/N=C/c2cccnc2)sc(N)c1C#N | i | / | i | / | / | / | / | / | / | /
CN(C(=O)CSc1ncnc2sc(-c3ccccc3)cc12)C1CCS(=O)(=O)C1 (stereo not drawn) | i | 138* | i | 32 | 0.0077 | 0.11* | 0.11* | 0.11* | 0.1* | 0.11*
Cc1ccc(SCC(=O)NCCc2ccccc2)cc1 | i | / | i | / | / | / | / | / | / | /
